We go through five compounds from PMC5434479 (Inorganic Chemistry, 2017).

Series [1] has as its system human lung adenocarcinoma epithelial (A549) cells. Description: MTS antiproliferation assay, A549 cells. Type of series: cell-based. The settings on record: for IC50: read-out: IC50 ± SE. In outline:
(§1)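 Culture was at 37 °C, 5% CO2: A549 in RPMI 1640, MCF-7 and MRC-5 in DMEM, each with 10% FCS, 2 mM L-glutamine and penicillin/streptomycin. Seeding per 100 μL was 8 × 10^3 (A549, MCF-7) or 2 × 10^3 (MRC-5). Compound in DMSO was diluted 100-fold into wells (1% DMSO final), tested at several concentrations in triplicate for 72 h. MTS reagent was added for 4 h, then A490 read; IC50 calculated.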

Series [2] concerns human fetal lung fibroblast (MRC-5) cells. Put plainly: MTS antiproliferation assay, MRC-5 healthy fibroblasts. Type of series: cell-based. The settings on record: for times less toxic toward healthy fibroblasts (MRC-5) than toward HL60 and MCF-7: MRC-5 versus HL60 and MCF-7; for IC50: read-out: IC50 ± SE. In outline:
as §1

For the next series, the system named is A549 cells. Put plainly: Cellular uptake, gold content by ICP-MS, A549 cells. Format: cell-based, human. The settings on record: A549, 10 μM, 6 h.
Series [3] has as its target MDM2–p53 interaction (human MDM2 protein, residues 17–125) (Homo sapiens, UniProt Q00987). Description: Fluorescence polarization assay of MDM2–p53 interaction. Type of series: binding. The settings on record: for disruption of MDM2–p53 interaction in screening (in words): 100 μM. In outline: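 Compound in DMSO was added at 1:10. Positive control was wild-type p53 peptide (15–27) at 400 μM final, negative control DMSO, each in triplicate. Plates were incubated 30 min at room temperature and read by polarisation at 490/520 nm, with total fluorescence checked. IC50 came from log(inhibitor) versus response, variable slope.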

Series [4] has as its system human telomeric i-motif sequence (hTeloC). Description: FRET DNA-melting assay, hTeloC. Format: binding. To be noted: pH 5.5 and pH 6.0; for interaction in preliminary screening (in words): hTeloC i-motif 0.2 μM, 50 equiv (10 μM); for stabilization of telomeric i-motif, pH 6.0 versus pH 5.5 (in words): hTeloC. In outline:
(§2)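 FAM/TAMRA-labelled oligonucleotides were annealed in 10 mM sodium cacodylate with 100 mM NaCl. Buffer was pH 5.5 and 6.0 for hTeloC and pH 7.2 for hif-1α, hTeloG and duplex. Final DNA was 0.2 μM, with compound added at 1:10 by volume. DMSO-matched DNA controls ran in each run. Melting curves were recorded by real-time PCR machine, excitation 470 nm and detection 510 nm. Mean and SD of three experiments.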

In series [5] the test system is G-quadruplex-forming sequence from the human telomere (hTeloG). Put plainly: FRET DNA-melting assay, hTeloG. Format: binding. The settings on record: hTeloG G-quadruplex 0.2 μM, 50 equiv (10 μM), pH 7.2. In outline:
as §2

The test system of another series is MCF-7 cells. Description: Cellular uptake, gold content by ICP-MS, MCF-7 cells. The settings on record: MCF-7, 1 μM, 6 h. Format: cell-based, human.
Series [6] deals with i-motif-forming sequence from the promoter region of the oncogene hif-1α. Put plainly: FRET DNA-melting assay, hif-1α i-motif. Format: binding. To be noted: hif-1α i-motif 0.2 μM, 50 equiv (10 μM), pH 7.2. In outline: as §2
Series [7] deals with human promyelocytic leukemia (HL60) cells. Put plainly: MTS antiproliferation assay, HL60 cells. Format: cell-based. To be noted: for cell viability: HL60, 1 μM; for cell viability / inhibition of HL60 cell proliferation (in words): 72 h; for inhibition of HL60 cell proliferation (in words): HL60, 10 μM; for IC50: read-out: IC50 ± SE. In outline: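 HL60 cells were kept in RPMI 1640 with 10% FCS, 2 mM L-glutamine and penicillin/streptomycin at 37 °C, 5% CO2, and seeded at 3 × 10^4 per 100 μL. Compound predissolved in DMSO was diluted 100-fold into wells (1% DMSO final). Wells received 10 or 1 μM, or a concentration series, in triplicate for 72 h. MTS reagent was added for 4 h, then absorbance read at 490 nm. Screening data were averaged over three experiments; IC50 calculated.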

In series [8] the test system is human breast adenocarcinoma (MCF-7) cells. Description: MTS antiproliferation assay, MCF-7 cells. Type of series: cell-based. To be noted: for IC50: read-out: IC50 ± SE. In outline: as §1
Another series relates to double-stranded DNA. Description: FRET DNA-melting assay, double-stranded DNA. Type of series: binding. To be noted: double-stranded DNA 0.2 μM, 50 equiv (10 μM), pH 7.2. In outline: as §2
In the next series the target is MDM2 (Homo sapiens, UniProt Q00987). Description: STD NMR binding to MDM2. To be noted: 13.5 μM MDM2, 500 μM compound, 1% DMSO-d6, 25 °C. In outline: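 STD NMR at 800 MHz used a pseudo-2D sequence with spoil pulses. Protein was saturated by cascades of 49 ms Gaussian pulses, 1 ms apart, on-resonance at 0 ppm and off-resonance at 40 ppm. Saturation lasted 4 s for binding detection and 0.5 s for epitope mapping, 1024 scans each. Blank runs without protein were done. Epitope values were normalised to the most intense proton as 100%.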
Chain of MDM2 (Q00987 whole entry): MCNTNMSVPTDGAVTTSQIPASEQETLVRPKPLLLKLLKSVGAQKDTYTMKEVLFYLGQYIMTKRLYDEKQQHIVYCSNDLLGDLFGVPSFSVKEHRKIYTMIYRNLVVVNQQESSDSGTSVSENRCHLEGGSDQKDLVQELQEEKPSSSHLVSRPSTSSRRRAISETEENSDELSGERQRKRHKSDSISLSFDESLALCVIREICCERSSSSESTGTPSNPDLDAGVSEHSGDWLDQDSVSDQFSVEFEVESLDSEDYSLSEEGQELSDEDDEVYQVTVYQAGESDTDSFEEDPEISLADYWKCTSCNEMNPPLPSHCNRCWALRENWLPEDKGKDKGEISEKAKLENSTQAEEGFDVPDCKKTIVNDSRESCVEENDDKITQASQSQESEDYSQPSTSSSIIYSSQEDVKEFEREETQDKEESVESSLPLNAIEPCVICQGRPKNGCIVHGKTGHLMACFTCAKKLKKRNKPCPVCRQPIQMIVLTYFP

Series [9] can be described thus: Reaction with glutathione monitored by 1H NMR. Type of series: physicochemical. To be noted: equimolar GSH (10 mM) in DMSO-d6, room temperature, 6 days.

Where two headings read alike, the source gives them in different places. Bounds are passed on as bounds.

Chain of MDM2–p53 interaction (human MDM2 protein, residues 17–125) (Q00987 17-125): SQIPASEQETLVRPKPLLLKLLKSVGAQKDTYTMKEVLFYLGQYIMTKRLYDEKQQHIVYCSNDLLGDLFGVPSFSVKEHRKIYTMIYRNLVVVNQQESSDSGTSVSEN

Regarding “[(C^N^pz^N)Au(1,3,7,9-tetramethylxanthin-8-ylidene)]BF4 [Compound 3]”, the half-inhibitory concentration (IC50) was more than 50 µM in series [1] (A549, 72 h incubation, MTS); 17.6 ± 1.9 µM in series [2] (MRC-5, 72 h incubation, MTS); 4.05 ± 0.43 µM in series [7] (HL60, 72 h incubation, MTS); 7.9 ± 0.13 µM in series [8] (MCF-7, 72 h incubation, MTS). Besides, the “times less toxic toward healthy fibroblasts (MRC-5) than toward HL60 and MCF-7” value in series [2] is on record as 2–4. The “cell uptake (in words)” value in the series on A549 cells and in the series with MCF-7 cells was “poorly taken up” throughout. Besides, the “disruption of MDM2–p53 interaction in screening (in words)” value in series [3] is “only compounds 1 and 2 appeared to disrupt”. Also, the “interaction in preliminary screening (in words)” value in series [4], in series [5] and in series [6] was “good interactions” throughout. In addition, the “stabilization of telomeric i-motif, pH 6.0 versus pH 5.5 (in words)” value in series [4] was “does not show any particular difference”. Besides, the cell viability result in series [7] is listed as “nontoxic”. In series [7], the “inhibition of HL60 cell proliferation (in words)” value (from here on “inhibition”) was “completely inhibited cell proliferation”.
In the case of `N.N.[Cl][Pt][Cl]` [cisplatin, cis-diamminedichloroplatinum(II), reference compound], the half-maximal inhibitory concentration (IC50) in series [1] (A549, 72 h incubation, MTS) came out at 33.7 ± 3.7 µM; in series [2] (MRC-5, 72 h incubation, MTS) it was 10.7 ± 3 µM; in [7] (HL60, 72 h incubation, MTS) it was 3.7 ± 0.25 µM; in series [8] (MCF-7, 72 h incubation, MTS), 21.2 ± 3.9 µM.
Take “(C^N^pz^N)Au(6-thioguanine) [Compound 4]”: the IC50 came out at 29 ± 1.8 µM in series [1] (A549, 72 h incubation, MTS); 4.3 ± 0.7 µM in [2] (MRC-5, 72 h incubation, MTS); 0.9 ± 0.22 µM in series [7] (HL60, 72 h incubation, MTS); 0.78 ± 0.11 µM in series [8] (MCF-7, 72 h incubation, MTS). For the same compound, the “interaction in preliminary screening (in words)” value (with double-stranded DNA; in [4]; in series [5]; in series [6]) was “did not show any interaction” throughout. Further, in [7], the cell viability turned out to be 60%. Moreover, in series [7], the “inhibition” value was “completely inhibited cell proliferation”.
On to `Nc1nc2nc[nH]c2c(=S)[nH]1` [Compound 6-TG, 6-thioguanine, reference compound], for which the half-maximal inhibitory concentration (IC50) was more than 50 µM in series [1] (Homo sapiens, A549, 72 h); more than 50 µM in [2] (Homo sapiens, MRC5, 72 h); 0.98 ± 0.07 µM in [7] (Homo sapiens, HL-60, 72 h); 0.42 ± 0.13 µM in series [8] (Homo sapiens, MCF7, 72 h). The “IC50 ± SE” value in series [2] (MRC-5, 72 h incubation, MTS) was “nontoxic”.
In the case of “[(C^N^pz^N)Au(1,3-dimethylbenzimidazol-2-ylidene)]PF6 [Compound 2]”, the “times more toxic than cisplatin” value in series [1] (A549, ratio of IC50 values) turned out to be 4. Moreover, the “toxicity relative to (benzimidazolylidene)AuCl” value in series [1] (A549, comparator value ref 25b) is recorded as “more than twice as toxic”. Moreover, the IC50 in [1] (A549, 72 h incubation, MTS) is 7.8 ± 1.3 µM; in series [2] (MRC-5, 72 h incubation, MTS) it was 1.4 ± 0.4 µM; in series [3] (10 nM HDM2 and tagged peptide, pH 7.4) it was 31.1 ± 1.1 µM; in series [7] (HL60, 72 h incubation, MTS) it was 0.31 ± 0.15 µM; in series [8] (MCF-7, 72 h incubation, MTS), 0.56 ± 0.02 µM. For the same compound, the “times less toxic toward healthy fibroblasts (MRC-5) than toward HL60 and MCF-7” value in series [2] is 2–4. Also, the “cell uptake (in words)” value is recorded as “much higher uptake” in the series on A549 cells and “highest concentrations” with MCF-7 cells. The “intracellular gold concentration, times higher than that of 1” value in the series with A549 cells is recorded as approximately 4. In the series on A549 cells, the “intracellular gold concentration, times higher than that of 3” value was approximately 11. Besides, in series [3], the “disruption of MDM2–p53 interaction in screening (in words)” value is “appeared to disrupt the MDM2–p53 interaction”. Also, the “binding to MDM2 in solution (in words)” value on MDM2 is listed as “clearly confirmed the binding”. For the same compound, the “interaction in preliminary screening (in words)” value in series [4], in series [5] and in [6] was “good interactions” throughout. In addition, the “stabilization of telomeric i-motif, pH 6.0 versus pH 5.5 (in words)” value in series [4] was “stabilize the telomeric i-motif structure at pH 6.0 more efficiently than at pH 5.5”. The “stability toward GSH” value in series [9] was “high stability”. The cell viability in series [7] is on record as 22%. In addition, the “inhibition” value in series [7] is reported as “completely inhibited cell proliferation”. Besides, the “times more potent than 3” value in [8] (MCF-7, ratio of IC50 values) is listed as “up to 14”. Further, in [8] (MCF-7, comparator value ref 44), the “times more toxic than (benzimidazolylidene)AuCl” value was “more than 10”.
